{"data": "Published values from different studies", "ABL1": "Tyrosine-protein kinase ABL1 (ABL1, Homo sapiens, UniProt P00519)", "ABL1 phosphorylated": "Tyrosine-protein kinase ABL1, phosphorylated (ABL1, Homo sapiens, UniProt P00519)", "note": "Protocols differ between the studies behind these lines."}
{"SMILES": "O=C(Nc1cccnn1)N1CCN([C@@H]2CCOc3cc(C(F)(F)F)ccc32)CC1", "target": "ABL1", "read-out": "enzyme activity", "action": "inhibitor", "tested at": "20 µM", "measurement": "inhibition", "value": "-3%"}
{"SMILES": "Nc1ncc(-c2nc(N3CCOCC3)nc(N3CCOCC3)n2)c(C(F)F)n1", "target": "Tyrosine-protein kinase ABL1, non-phosphorylated (ABL1, Homo sapiens, UniProt P00519, F317I)", "read-out": "binding", "technique": "competition with immobilised ligand", "tested at": "10 µM", "measurement": "remaining binding", "value": "84%"}
{"SMILES": "Cc1nn(C)cc1-c1nc2c(N3CCN(Cc4ccc(Cl)cc4)CC3)c(Cl)cnc2[nH]1", "target": "ABL1 phosphorylated", "read-out": "binding", "technique": "competition with immobilised ligand", "tested at": "1 µM", "measurement": "remaining binding", "value": "100%"}
{"SMILES": "O=c1[nH]c2ccccc2n1C1CCN(Cc2ccc(-c3[nH]c4cc5ncnc5cc4nc3-c3ccccc3)cc2)CC1", "target": "ABL1", "read-out": "cell-free assay", "tested at": "0.5 µM", "measurement": "remaining signal", "value": "98.2%"}
{"SMILES": "Cn1cncc1[C@](O)(COc1ccc(C#N)cc1-c1ccc(OC(F)(F)F)cc1)c1ccc(C#N)cc1", "target": "ABL1 phosphorylated", "read-out": "cell-free assay", "technique": "competition with immobilised ligand", "tested at": "1 µM", "measurement": "remaining binding", "value": "100%"}
{"SMILES": "C#Cc1n[nH]c2c(-c3cn(C(C)c4ccccn4)c(=O)[nH]c3=O)cc(F)cc12 (centres unmarked)", "target": "ABL1", "read-out": "enzyme activity", "action": "inhibitor", "tested at": "1 µM", "measurement": "inhibition", "value": "-8.5%"}
{"SMILES": "Cn1cc(-c2cc(F)cc(N3CCn4c(cc5c4CCCC5)C3=O)c2CO)cc(Nc2ccc(N3CCN(C4COC4)CC3)cn2)c1=O", "target": "ABL1", "read-out": "enzyme activity", "action": "inhibitor", "tested at": "0.1 µM", "measurement": "inhibition", "value": "-1%"}
{"SMILES": "N#CC1(c2ccccn2)CCN(Cc2cc(C(=O)O)c(=O)n3ccccc23)CC1", "target": "Tyrosine-protein kinase ABL1, phosphorylated (ABL1, Homo sapiens, UniProt P00519, F317L)", "read-out": "cell-free assay", "technique": "competition with immobilised ligand", "tested at": "1 µM", "measurement": "remaining binding", "value": "84%"}
